Converted amounts (≈) assume the structure as drawn. The source made the active and inactive calls. The calls are words filed in the database; no cut-off is given here.

In the first data set the test system is NCI-H460. The data set is described as follows: Induction of cell cycle arrest in human NCI-H460 cells assessed as accumulation of cells at G2/M phase at 10 uM incubated for 24 hrs by PI staining based flow cytometric analysis.
Details: not given
It counts as functional. In short, it runs like this: (§1)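 A549 or H460 cells synchronized in low-serum medium 12 h, then inhibitor 24 h; propidium iodide staining, flow cytometry, univariate cell-cycle model (Watson pragmatic, G0/1 and G2/M peak constraints); % of total cells as mean ± SE, n = 2-3 independent experiments.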
As to `Cc1cc(C)cc(Nc2nc(C)c(-c3ccccc3)cc2C#N)c1`, the result was Active.

The subject of the next data set is A549. The data set is described as follows: Antiproliferative activity against human A549 cells assessed as inhibition of cell growth incubated for 72 hrs by MTT assay. On the set-up: scale not given: the % may be the effect or the level left. It counts as functional.
Details: not given
In short, it runs like this: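 A549 human lung cancer cells exposed to a single 5 μmol L⁻¹ dose for 72 h; viability read by MTT assay.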
With `Cc1cc(Br)cc(Nc2nc(C)c(-c3ccccc3)cc2C#N)c1`, the Activity came to 35.3%.
Still for that read-out and setting: with `Cc1cc(C)cc(Nc2nc(C)c(-c3ccccc3)cc2C#N)c1` the figure was 9.8%; with `Cc1nc(Nc2cccc(I)c2)c(C#N)cc1-c1ccccc1`, 26.6%.

In another data set the test system is A549. Description: Induction of cell cycle arrest in human A549 cells assessed as accumulation of cells at G2/M phase at 10 uM incubated for 24 hrs by PI staining based flow cytometric analysis.
Details: not given
It counts as functional. In short, it runs like this:
as §1
As for `Cc1cc(C)cc(Nc2nc(C)c(-c3ccccc3)cc2C#N)c1`, the result was Active.

System in the next data set: not listed separately
The data set is described as follows: Solubility of the compound in pH 7.4 PBS buffer. It counts as physicochemical.
Details: not given
In turn, `Cc1nc(Nc2cccc(C(C)C)c2)c(C#N)cc1-c1ccccc1` displayed a solubility of 0.9 µM (≈ 0.295 µg/mL).
The same measure, in the same setting: next, `Cc1cc(C)cc(Nc2nc(C)c(-c3ccccc3)cc2C#N)c1`: 3 µM (≈ 0.94 µg/mL); `Cc1cc(C)cc(Nc2ncc(-c3ccccc3)cc2C#N)c1`: 4 µM (≈ 1.2 µg/mL).

The next data set relates to MCF7. Description: Inhibition of NRF2/ARE (unknown origin) transfected in human MCF7 cells assessed as cellular activity preincubated with compound for 1 hrs followed by tBHQ addition and measured after 24 hrs by steady-glo luciferase assay relative to control. The format is cell-based. Further details: concentration or dose not given beside the values. The note with it: time 25.0 hrs, dose or concentration not given here.
In the case of `Cc1cc(C)cc(Nc2nc3ccccc3cc2C#N)c1`, the inhibition was 21.2%.
Take `Cc1nc(C)nc(Nc2ncc(-c3ccccc3)cc2C#N)n1`: the inhibition amounted to 9.6%.
On to `Cc1cc(C)cc(Nc2nc(C)c(-c3cccc(Cl)c3)cc2C#N)c1`, for which the inhibition turned out to be 49.2%.
Still for that read-out and setting: with `Cc1nc(Nc2cccc(C(C)C)c2)c(C#N)cc1-c1ccccc1` the figure was 55.2%.
Still for that read-out and setting: with `Cc1nc(Nc2cccc(C(C)O)c2)c(C#N)cc1-c1ccccc1` (centres undefined) the figure was 5.2%; with `CC(=O)N(c1cc(C)cc(C)c1)c1nc(C)c(-c2ccccc2)cc1C#N`, 12.5%.
The same measure, in the same setting: next, `Cc1cc(C)cc(Nc2ncc(-c3cccc(Cl)c3)cc2C#N)c1`: 18.2%; `Cc1cc(Br)cc(Nc2nc(C)c(-c3ccccc3)cc2C#N)c1`: 58.4%.
Turning to `N#Cc1cc(-c2ccccc2)cnc1Nc1cc(C(F)(F)F)ccn1`, the inhibition is 55.3%.
On to `Cc1cc(C)nc(Nc2ncc(-c3ccccc3)cc2C#N)n1`, for which the inhibition was 11.2%.
On to `Cc1cc(C)cc(Nc2nc(C)c(-c3ccccc3)cc2C#N)c1`, for which the inhibition was 54.6%.
Regarding `Cc1cc(C)nc(Nc2ncc(-c3ccccc3)cc2C#N)c1`, the inhibition turned out to be 20%.
The same measure, in the same setting: next, `CC(C)(C)[Si](C)(C)OCc1ccnc(Nc2ncc(-c3ccccc3)cc2C#N)c1`: 43.3%; `Cc1cc(C)cc(Nc2ncc(-c3cc(C)cc(C)c3)cc2C#N)c1`: 25.1%; `Cc1cc(C)cc(Nc2ncc(-c3cc(Cl)cc(Cl)c3)cc2C#N)c1`: 2.9%.
On the same count and under the same terms, with `COc1ccnc(Nc2ncc(-c3ccccc3)cc2C#N)c1` the figure was 39.7%.
As for `Cc1cncc(Nc2ncc(-c3ccccc3)cc2C#N)n1`, the inhibition turned out to be 13.2%.
Turning to `Cc1cc(C)cc(Nc2nc(C)ccc2C#N)c1`, the inhibition was determined as 6.1%.
Same read-out and setting: with `Cc1cncc(Nc2ncc(-c3ccccc3)cc2C#N)c1` the figure was 25.3%; with `Cc1nc(Nc2cccc(CO)c2)c(C#N)cc1-c1ccccc1`, 16.7%.
Still for that read-out and setting: with `Cc1nc(Nc2cccc(I)c2)c(C#N)cc1-c1ccccc1` the figure was 51.8%.
For the compound `Cc1ccnc(Nc2nccc(-c3ccccc3)c2C#N)c1`, the inhibition is 35.4%.
On the same count and under the same terms, with `Cc1cc(Nc2nc(C)c(-c3ccccc3)cc2C#N)cc(C)c1C` the figure was 37.2%; with `Cc1cc(Nc2nc(C)c(-c3ccccc3)cc2C#N)cc(C)c1Br`, 25.7%.
With `N#Cc1cc(-c2ccccc2)cnc1Nc1cnccn1`, the inhibition turned out to be 28.3%.
On the same count and under the same terms, next, `Cc1cc(C)cc(N(C)c2nc(C)c(-c3ccccc3)cc2C#N)c1`: 21.9%; `CCc1ccnc(Nc2ncc(-c3ccccc3)cc2C#N)c1`: 42.3%.
On the same count and under the same terms, with `Cc1cc(C)cc(Nc2ncc(-c3cccc(O[Si](C)(C)C(C)(C)C)c3)cc2C#N)c1` the figure was 12.6%; with `N#Cc1cc(-c2ccccc2)cnc1Nc1ccccn1`, 25.5%; with `Cc1cccc(Nc2nc(C)c(-c3ccccc3)cc2C#N)c1`, 40.9%.
Take `N#Cc1c(-c2ccccc2)ccnc1Nc1cc(Br)ccn1`: the inhibition came to 7.5%.
On the same count and under the same terms, next, `Cc1cc(C)cc(Nc2nc(-c3ccccc3)ccc2C#N)c1`: 3.7%.
On the same count and under the same terms, with `Cc1cc(C)cc(Nc2ncc(-c3ccccc3Cl)cc2C#N)c1` the figure was 32.9%; with `Cc1nc(Nc2cc(Br)cc(Br)c2)c(C#N)cc1-c1ccccc1`, 7.7%; with `Cc1nc(Nc2cc(Cl)cc(Cl)c2)c(C#N)cc1-c1ccccc1`, 15.7%.
Still for that read-out and setting: with `Cc1cc(C)cc(Nc2ncc(-c3ccccc3)cc2C#N)c1` the figure was 38.4%.
With `Cc1cc(C)cc(Nc2nccc(-c3ccccc3)c2C#N)c1`, the inhibition turned out to be 39%.
Still for that read-out and setting: next, `Cc1ccc(C)c(Nc2nc(C)c(-c3ccccc3)cc2C#N)c1`: 51%.

The subject of another data set is MCF7. Description: Inhibition of NRF2/ARE (unknown origin) transfected in human MCF7 cells assessed as cellular activity measured before deprotection of compound preincubated with compound for 1 hrs followed by tBHQ addition and measured after 24 hrs by steady-glo luciferase assay relative to control. The format is cell-based. The settings on record: time 25.0 hrs, dose or concentration not given here.
With `Cc1nc(Nc2cccc(C(C)O)c2)c(C#N)cc1-c1ccccc1` (centres undefined), the inhibition came to 26%.

Another data set has as its target T1, Nuclear factor erythroid 2-related factor 2 (Homo sapiens) (UniProt Q16236).
T1 sequence (whole entry): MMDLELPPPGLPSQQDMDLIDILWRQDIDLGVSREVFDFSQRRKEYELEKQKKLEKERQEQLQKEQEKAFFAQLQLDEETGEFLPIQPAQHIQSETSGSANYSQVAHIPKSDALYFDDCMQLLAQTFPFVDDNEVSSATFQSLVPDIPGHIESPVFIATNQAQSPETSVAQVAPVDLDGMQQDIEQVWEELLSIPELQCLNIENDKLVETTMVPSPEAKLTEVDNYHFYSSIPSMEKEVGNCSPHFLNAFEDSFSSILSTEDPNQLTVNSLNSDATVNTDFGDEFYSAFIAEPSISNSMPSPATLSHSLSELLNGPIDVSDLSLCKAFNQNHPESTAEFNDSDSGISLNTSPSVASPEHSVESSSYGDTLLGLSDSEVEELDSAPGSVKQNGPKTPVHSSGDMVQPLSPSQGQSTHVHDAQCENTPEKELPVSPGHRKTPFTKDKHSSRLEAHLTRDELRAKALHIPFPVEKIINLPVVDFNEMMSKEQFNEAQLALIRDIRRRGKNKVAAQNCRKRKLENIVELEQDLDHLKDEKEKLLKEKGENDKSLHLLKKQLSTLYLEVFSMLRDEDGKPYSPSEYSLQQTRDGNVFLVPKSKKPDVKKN
The data set is described as follows: Activation of Nrf2 (unknown origin) assessed as cellular activity measured before deprotection of compound. The settings on record: filed as activator.
Turning to `N#Cc1c(-c2ccccc2)ccnc1Nc1cc(CO)ccn1`, the Activity was -4.65%.

For another data set, the target named is T1, Nuclear factor erythroid 2-related factor 2 (Homo sapiens). The data set is described as follows: Activation of Nrf2 (unknown origin) assessed as cellular activity. Further details: concentration or dose not given beside the values. The settings on record: filed as activator.
`Cc1cccc(Nc2ncc(-c3ccccc3)cc2C#N)n1`: the Activity is -13.8%.
The same measure, in the same setting: with `Cc1cc(N)cc(Nc2nc3ccccc3cc2C#N)c1` the figure was -9.5%; with `Cc1cc(C)cc(Nc2ncc(-c3cccnc3)cc2C#N)c1`, -8.7%.
The same measure, in the same setting: with `N#Cc1c(-c2ccccc2)ccnc1Nc1ccccn1` the figure was -78.1%; with `COc1cc(OC)cc(-c2cnc(Nc3cc(C)cc(C)c3)c(C#N)c2)c1`, -23.3%.
Still for that read-out and setting: next, `Cc1cc(C)cc(Nc2ncc(-c3ccc(Cl)cc3)cc2C#N)c1`: -4.9%; `CCOC(=O)c1ccnc(Nc2ncc(-c3ccccc3)cc2C#N)c1`: -0.1%; `CCCc1nc(Nc2cc(C)cc(C)c2)c(C#N)cc1-c1ccccc1`: -11.8%.
As to `Cc1cc(C)cc(Oc2ncc(-c3ccccc3)cc2C#N)c1`, the Activity is -45.4%.
The same measure, in the same setting: next, `COc1cc(Nc2ncc(-c3ccccc3)nc2C#N)cc(OC)c1`: -66%.
The same measure, in the same setting: with `Cc1cc(Nc2ncc(-c3ccccc3)cc2C#N)ccn1` the figure was -20.3%; with `Cc1cc(C)cc(Nc2ncc(-c3ccncc3)cc2C#N)c1`, -42.8%.
On the same count and under the same terms, next, `Cc1cc(C)cc(Nc2nc(C)c(-c3ccccc3)cc2C(N)=O)c1`: -18.1%; `Cc1cc(Nc2ncc(-c3ccccc3)cc2C#N)cc(C)c1C`: -32.3%; `COc1ccnc(Nc2nccc(-c3ccccc3)c2C#N)c1`: -4.5%.
`Cc1cc(C)cc(Nc2ncc(-c3ccccc3)nc2C#N)c1`: the Activity is -7.8%.
In the case of `Cc1cc(Nc2ncc(-c3ccccc3)cc2C#N)nc(C)n1`, the Activity was -33.9%.
On the same count and under the same terms, next, `COc1ccc(-c2cnc(Nc3cc(C)cc(C)c3)c(C#N)c2)cc1`: -1.5%; `Cc1cc(C)cc(Nc2nc3ncccc3cc2C#N)c1`: -42.7%; `N#Cc1cc(-c2ccccc2)cnc1Nc1ccc(Cl)nn1`: -131%.
For `N#Cc1cc(-c2ccccc2)cnc1Nc1cc(C2CC2)ccn1`, the Activity was -23.6%.
On the same count and under the same terms, with `Cc1cc(C)cc(Nc2nc(C)c(C(C)C)cc2C#N)c1` the figure was -6.3%.
The same measure, in the same setting: next, `Cc1ccc(-c2cnc(Nc3cc(C)cc(C)c3)c(C#N)c2)cc1`: -29.6%; `N#Cc1c(-c2ccccc2)ccnc1Nc1cc(CO)ccn1`: -31.8%; `Cc1cc(C)cc(Cc2ncc(-c3ccccc3)cc2C#N)c1`: -33.9%.

In a further data set the test system is A549. Description: Inhibition of cell migration in human A549 cells at 10 uM incubated for 24 hrs by DAPI staining based transwell migration assay relative to control.
Details: not given
It counts as functional. In short, it runs like this: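 Transwell migration of A549 cells seeded in serum-free medium with DMSO vehicle or compound (1, 5, 10 μmol L⁻¹) in top chamber; bottom medium with compound and 5% FBS chemoattractant; 24 h, filters fixed, unmigrated cells removed, DAPI stain, 9 fields imaged per insert; two inserts per condition, n = 2-3; one- or two-way ANOVA vs vehicle.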
On to `Cc1cc(C)cc(Nc2nc(C)c(-c3ccccc3)cc2C#N)c1`, for which the inhibition at 10 µM is 65%.

Usually solubility stands for how much of the substance goes into solution per volume. Broadly, the inhibition is how much of the control response was suppressed.

Source of the values: ChEMBL document CHEMBL5230161, “Exploring structural effects in a new class of NRF2 inhibitors” (RSC Med Chem, 2023).
